Calls of active or inactive are those of the source. The rule behind the calls is not given here. Numbered stars: 1 amine (or outer) side, 2 acyl side, 3 side chain; on linkers, the order of the positions; unused ones are H or OH. Square brackets hold non-standard residues; d marks the D form. Peptide text beside a SMILES is read from it. X1 = N[C@@H](Cc1ccccc1)CN(CC(=O)[*:2])[*:1]; Ava = NCCCCC(=O)O; GABA = NCCCC(=O)O; βAla = NCCC(=O)O
How the values were obtained:
Type in all cases: functional
Mus musculus [1] = species: Mus musculus; test: The maximal effect induced by an agonist expressed as percent inhibition of electrically induced twitches; Inactive at 10 uM
How it was run: (§1)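 Vas deferens from Swiss male mice (25–30 g), prepared per Hughes, in Mg2+-free Krebs (95% O2/5% CO2, pH 7.4) at 33 °C, 0.3 g resting tension. Field stimulation via platinum ring electrodes: supramaximal 1-ms pulses, 0.1 Hz. Isotonic twitch recording. After ~2 h equilibration, cumulative concentration–response curves in 0.5 log steps. Mean ± SEM of at least four experiments; pEC50 with 95% confidence limits.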

Mus musculus [2] = species: Mus musculus; test: Antagonist effect in the electrically stimulated mouse vas deferens; Inactive at 10 uM
Mus musculus [3] = species: Mus musculus; test: Agonist effect in the electrically stimulated mouse vas deferens. (CL95%); Inactive at 10 uM; how it was run: as §1
Mus musculus [4] = species: Mus musculus; test: Antagonist effect in the electrically stimulated mouse vas deferens; details: read-out: pA2 (converted)
Mus musculus [5] = species: Mus musculus; test: The maximal effect induced by an agonist expressed as percent inhibition of electrically induced twitches;I = Inactive at 10 uM; how it was run: as §1
Mus musculus [6] = species: Mus musculus; test: Antagonist effect in the electrically stimulated mouse vas deferens;I = Inactive at 10 uM
Mus musculus [7] = species: Mus musculus; test: Agonist effect in the electrically stimulated mouse vas deferens.;I = Inactive at 10 uM; how it was run: as §1
Mus musculus [8] = species: Mus musculus; test: The maximal effect induced by an agonist expressed as percent inhibition of electrically induced twitches.; how it was run: as §1
Mus musculus [9] = species: Mus musculus; test: Agonist effect in the electrically stimulated mouse vas deferens. (CL95%); how it was run: as §1
Mus musculus [10] = species: Mus musculus; test: The maximal effect induced by an agonist expressed as percent inhibition of electrically induced twitches; how it was run: as §1

Row | Compound | Log EC50 (Mus musculus [3]) | Emax (Mus musculus [1]) | pA2 (Mus musculus [2]) | other results
1 | H-FPFTGARKSARK-NH2 | inactive | inactive | inactive | –
2 | C[C@H](NC(=O)CNC(=O)[C@@H](NC(=O)[C@H](Cc1ccccc1)NC(=O)CNC(=O)CNC[C@@H](N)Cc1ccccc1)[C@@H](C)O)C(=O)N[C@@H](CCCN=C(N)N)C(=O)N[C@@H](CCCCN)C(=O)N[C@@H](CO)C(=O)N[C@@H](C)C(=O)N[C@@H](CCCN=C(N)N)C(=O)N[C@@H](CCCCN)C(N)=O (H-[X1]GFTGARKSARK-NH2) | inactive | inactive | – | Kb (Mus musculus [4]): 178 nM
3 | C[C@H](NC(=O)CNC(=O)[C@@H](NC(=O)[C@H](Cc1ccccc1)NC(=O)CNC(=O)[C@H](Cc1ccccc1)NC(=O)[C@@H](N)Cc1ccccc1)[C@@H](C)O)C(=O)N[C@@H](CCCN=C(N)N)C(=O)N[C@@H](CCCCN)C(=O)N[C@@H](CO)C(=O)N[C@@H](C)C(=O)N[C@@H](CCCN=C(N)N)C(=O)N[C@@H](CCCCN)C(N)=O | – | – | – | Emax (Mus musculus [5]): inactive; pA2 (Mus musculus [6]): inactive; Log EC50 (Mus musculus [7]): inactive
4 | C[C@H](NC(=O)CNC(=O)[C@@H](NC(=O)[C@H](Cc1ccccc1)NC(=O)CCNC(=O)[C@@H](N)Cc1ccccc1)[C@@H](C)O)C(=O)N[C@@H](CCCN=C(N)N)C(=O)N[C@@H](CCCCN)C(=O)N[C@@H](CO)C(=O)N[C@@H](C)C(=O)N[C@@H](CCCN=C(N)N)C(=O)N[C@@H](CCCCN)C(N)=O (H-F[βAla]FTGARKSARK-NH2) | inactive | inactive | inactive | –
5 | CC(NC(=O)CNC(=O)[C@@H](NC(=O)[C@H](Cc1ccccc1)NC(=O)CNC(=O)C(C)NC(=O)[C@@H](N)Cc1ccccc1)[C@@H](C)O)C(=O)N[C@@H](CCCN=C(N)N)C(=O)N[C@@H](CCCCN)C(=O)N[C@@H](CO)C(=O)NC(C)C(=O)N[C@@H](CCCN=C(N)N)C(=O)N[C@@H](CCCCN)C(N)=O (stereo in doubt) | – | – | – | Emax (Mus musculus [8]): -81; EC50 (Mus musculus [9]): 1000 nM
6 | CC(C)C[C@H](NC(=O)[C@H](CCCCN)NC(=O)[C@H](CCCNC(=N)N)NC(=O)[C@H](C)NC(=O)[C@H](CO)NC(=O)[C@H](CCCCN)NC(=O)[C@H](CCCNC(=N)N)NC(=O)[C@H](C)NC(=O)CNC(=O)[C@@H](NC(=O)[C@H](Cc1ccccc1)NC(=O)CNC(=O)CNC(=O)[C@@H](N)Cc1ccccc1)[C@@H](C)O)C(=O)N[C@@H](C)C(=O)N[C@@H](CC(N)=O)C(=O)N[C@@H](CCC(N)=O)C(=O)O [NOCICEPTIN] | – | – | – | Emax (Mus musculus [8]): -83
7 | C[C@H](NC(=O)CNC(=O)[C@@H](NC(=O)[C@H](Cc1ccccc1)NC(=O)CNC(=O)[C@@H](Cc1ccccc1)NC(=O)[C@@H](N)Cc1ccccc1)[C@@H](C)O)C(=O)N[C@@H](CCCN=C(N)N)C(=O)N[C@@H](CCCCN)C(=O)N[C@@H](CO)C(=O)N[C@@H](C)C(=O)N[C@@H](CCCN=C(N)N)C(=O)N[C@@H](CCCCN)C(N)=O | – | – | – | Emax (Mus musculus [5]): inactive; pA2 (Mus musculus [6]): inactive; Log EC50 (Mus musculus [7]): inactive
8 | H-FGGGFTGARKSARK-NH2 | – | – | inactive | Emax (Mus musculus [8]): -73; EC50 (Mus musculus [9]): 3240 nM
9 | C[C@H](NC(=O)CNC(=O)[C@@H](NC(=O)[C@H](Cc1ccccc1)NC(=O)CNC(=O)CNC(=O)[C@@H](N)Cc1ccccc1)[C@@H](C)O)C(=O)N[C@@H](CCCNC(=N)N)C(=O)N[C@@H](CCCCN)C(=O)N[C@@H](CO)C(=O)N[C@@H](C)C(=O)N[C@@H](CCCNC(=N)N)C(=O)N[C@@H](CCCCN)C(N)=O | – | – | – | Emax (Mus musculus [8]): -84
10 | C[C@H](NC(=O)CNC(=O)[C@@H](NC(=O)[C@H](Cc1ccccc1)NC(=O)[C@@H](Cc1ccccc1)NC(=O)CNC(=O)[C@@H](N)Cc1ccccc1)[C@@H](C)O)C(=O)N[C@@H](CCCN=C(N)N)C(=O)N[C@@H](CCCCN)C(=O)N[C@@H](CO)C(=O)N[C@@H](C)C(=O)N[C@@H](CCCN=C(N)N)C(=O)N[C@@H](CCCCN)C(N)=O (H-FG[dF]FTGARKSARK-NH2) | – | – | inactive | EC50 (Mus musculus [9]): 2090 nM; Emax (Mus musculus [10]): -75

Continued, in another order:

Row | Log EC50 (Mus musculus [3]) | Compound | Emax (Mus musculus [1]) | pA2 (Mus musculus [2]) | other results
11 | inactive | C[C@H](NC(=O)CNC(=O)[C@@H](NC(=O)[C@H](Cc1ccccc1)NC(=O)CCCNC(=O)[C@@H](N)Cc1ccccc1)[C@@H](C)O)C(=O)N[C@@H](CCCN=C(N)N)C(=O)N[C@@H](CCCCN)C(=O)N[C@@H](CO)C(=O)N[C@@H](C)C(=O)N[C@@H](CCCN=C(N)N)C(=O)N[C@@H](CCCCN)C(N)=O (H-F[GABA]FTGARKSARK-NH2) | inactive | inactive | –
12 | inactive | C[C@H](NC(=O)CNC(=O)[C@@H](NC(=O)C(Cc1ccccc1)NC(=O)CNC(=O)CNC[C@H](N)Cc1ccccc1)[C@@H](C)O)C(=O)N[C@@H](CCCN=C(N)N)C(=O)N[C@@H](CCCCN)C(=O)N[C@@H](CO)C(=O)N[C@@H](C)C(=O)N[C@@H](CCCN=C(N)N)C(=O)N[C@@H](CCCCN)C(N)=O (stereo in doubt) | inactive | inactive | –
13 | inactive | C[C@H](NC(=O)CNC(=O)[C@@H](NC(=O)[C@H](Cc1ccccc1)NC(=O)CCCCNC(=O)[C@@H](N)Cc1ccccc1)[C@@H](C)O)C(=O)N[C@@H](CCCN=C(N)N)C(=O)N[C@@H](CCCCN)C(=O)N[C@@H](CO)C(=O)N[C@@H](C)C(=O)N[C@@H](CCCN=C(N)N)C(=O)N[C@@H](CCCCN)C(N)=O (H-F[Ava]FTGARKSARK-NH2) | inactive | inactive | –
14 | inactive | H-FFTGARKSARK-NH2 | inactive | inactive | –
15 | inactive | H-FGFFTGARKSARK-NH2 | inactive | inactive | –
